Data reported in ChEMBL document CHEMBL1156079, “Imidazoquines as antimalarial and antipneumocystis agents” (J Med Chem, 2009).
Converted amounts (≈) assume the structure as drawn.

Columns and labels:
[1] = test system: Pneumocystis carinii; test: Antipneumocystis activity against Pneumocystis carinii assessed as reduction in parasite ATP content after 72 hrs by luciferin-luciferase assay; type: functional, organism-based
In short: (§1)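 P. carinii from immunosuppressed, intratracheally inoculated Long Evans and Brown Norway rats, 10⁸ nuclei/ml in supplemented RPMI 1640 with 20% calf serum, pH 7.5–8.0, 380 mOsm. Compounds added in DMSO (final <0.2% v/v). Incubated at 35 °C, 10% CO₂, with daily medium change; sampled at 24, 48 and 72 h. ATP measured by luciferin-luciferase as % of untreated control; triplicate wells across isolation batches, three readings each.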

[2] = test system: Plasmodium falciparum; test: Antiplasmodial activity against chloroquine-resistant blood stage Plasmodium falciparum W2 after 48 hrs by FACS analysis; type: functional, organism-based; settings: W2, 48 h
[3] = test system: A549; test: Cytotoxicity against human A549 cells after 72 hrs; type: cell-based; settings: A549, 72 h
[4] = test system: Pneumocystis carinii; test: Antipneumocystis activity against Pneumocystis carinii assessed as reduction in parasite ATP content after 24 hrs by luciferin-luciferase assay; type: functional, organism-based; in short: as §1
[5] = test system: Pneumocystis carinii; test: Antipneumocystis activity against Pneumocystis carinii assessed as reduction in parasite ATP content after 48 hrs by luciferin-luciferase assay; type: functional, organism-based; in short: as §1
[6] = Solubility in water; type: physicochemical
[7] = test system: Pneumocystis carinii; test: Antipneumocystis activity against Pneumocystis carinii assessed as reduction in parasite ATP content after 24 to 72 hrs by luciferin-luciferase assay; type: functional, organism-based; in short: as §1
[8] = test system: Plasmodium berghei; test: Antiplasmodial activity against Plasmodium berghei ANKA infected in BALB/c mice (Mus musculus) assessed as parasite-transmission to Anopheles stephensi after feeding on infected mice (Mus musculus) at 10 umol/kg, intraperitoneally administered 4 days after infection measured 10 days after 2 hrs of mosquito feeding by transmission-blocking activity assay relative to control; type: functional
In short: (§2)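 Balb/C mice infected with P. berghei ANKA; after 4 days, once gametocytes were seen on Giemsa blood films, groups of six got one intraperitoneal dose (10 or 50 μmol/kg; PBS controls). At 2 h, anesthetized mice fed ca. 50 glucose-starved female An. stephensi for 2 h. Ten days later, 10 mosquitoes per cage dissected; midgut oocysts counted, giving % infected mosquitoes and mean oocysts per mosquito.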

[9] = Octanol/water partition coefficient, log P of the compound; type: physicochemical
[10] = test system: Plasmodium berghei; test: Antiplasmodial activity against Plasmodium berghei ANKA infected in BALB/c mice (Mus musculus) assessed as parasite-transmission to Anopheles stephensi after feeding on infected mice (Mus musculus) at 50 umol/kg, intraperitoneally administered 4 days after infection measured 10 days after 2 hrs of mosquito feeding by transmission-blocking activity assay relative to control; type: functional; in short: as §2
[11] = test system: Pneumocystis carinii; test: Antipneumocystis activity against Pneumocystis carinii assessed as reduction in parasite ATP content at < 0.2% v/v by luciferin-luciferase assay; type: functional, organism-based; settings: TDE = time-dependent effect
[12] = test system: Plasmodium berghei; test: Antiplasmodial activity against liver-stage GFP expressing Plasmodium berghei sporozoites infected in human HuH7 cells assessed as inhibition of parasite schizonts development after 48 hrs by FACS analysis; type: functional, organism-based; settings: for Activity: Huh-7; for IC50: Huh-7, Liver
[13] = Chemical stability by HPLC analysis; type: physicochemical
[14] = species on record: Homo sapiens; test: Half life in human plasma by HPLC analysis
[15] = Selectivity index, ratio of cytotoxicity against human A549 cells to IC50 for chloroquine-resistant blood-stage Plasmodium falciparum W2; type: toxicity, cell-based; settings: read-out: Selectivity Index

## COc1cc(N(C(C)=O)C(C)CCCN2C(=O)CN(C(C)=O)C2(C)C)c2ncccc2c1 (stereo unspecified)
[1]
  IC50: ≥ 50 µM
[2]
  IC50: > 10 µM
[3]
  IC50: > 100 µM
[4]
  IC50: ≥ 50 µM
[5]
  IC50: ≥ 50 µM

## COc1cc(NC(C)CCCN)c2ncccc2c1 (stereo unspecified) [PRIMAQUINE]
[1]
  IC50: 3.5 µM
[6]; buffer
  solubility: 56.4 µg/mL (≈ 217 µM)
[3]
  IC50: > 100 µM
[7]
  Activity: Dose-dependent effect
[8]
  Activity: 40%
[4]
  IC50: 18.1 µM
[9]
  logP: 2.76
[5]
  IC50: 8.5 µM
[10]
  Activity: 2.9%
[11]
  Activity: tde

## COc1cc(NC(C)CCCN2C(=O)CN(C(=O)[C@H](N)Cc3ccccc3)C2(C)C)c2ncccc2c1 (stereo partly specified)
[1]
  IC50: 10.1 µM
[2]
  IC50: 9.9 µM
[6]; water
  solubility: 5.4 µg/mL (≈ 10.7 µM)
[12]
  Activity: Dose-dependent effect
  IC50: 21 µM
[3]
  IC50: 9.1 µM
[7]
  Activity: Dose-dependent effect
[8]
  Activity: 43.8%
[13]
  Stability: Stable
[4]
  IC50: 24 µM
[9]
  logP: 3.6
[5]
  IC50: 18.5 µM
[10]
  Activity: 40%
[11]
  Activity: tde
[14]
  half-life: > 72 h

## COc1cc(NC(C)CCCN2C(=O)CNC2(C)C)c2ncccc2c1 (stereo unspecified)
[6]; water
  solubility: 40.5 µg/mL (≈ 114 µM)
[9]
  logP: 3.07

## COc1cc(NC(C)CCCN2C(=O)[C@@H](C)NC2(C)C)c2ncccc2c1 (stereo partly specified)
[6]; water
  solubility: 29.8 µg/mL (≈ 80.4 µM)
[9]
  logP: 3.25
[14]
  half-life: > 72 h

## COc1cc(NC(C)CCCN2C(=O)CN(C(=O)[C@H](N)C(C)C)C2(C)C)c2ncccc2c1 (stereo partly specified)
[1]
  IC50: 13.6 µM
[2]
  IC50: 7.9 µM
[6]; water
  solubility: 46.5 µg/mL (≈ 102 µM)
[12]
  Activity: Dose-dependent effect
  IC50: 17 µM
[3]
  IC50: 5.5 µM
[7]
  Activity: Dose-dependent effect
[13]
  Stability: Stable
[4]
  IC50: 54.3 µM
[9]
  logP: 2.93
[5]
  IC50: 20.2 µM
[11]
  Activity: tde
[14]
  half-life: > 72 h

## COc1cc(NC(C)CCCN2C(=O)CN(C(C)=O)C2(C)C)c2ncccc2c1 (stereo unspecified)
[1]
  IC50: 36.7 µM
[2]
  IC50: > 10 µM
[3]
  IC50: > 100 µM
[4]
  IC50: ≥ 50 µM
[5]
  IC50: 102 µM

## CC[C@H](C)[C@@H](N)C(=O)N1CC(=O)N(CCCC(C)Nc2cc(OC)cc3cccnc23)C1(C)C (stereo partly specified)
[1]
  IC50: 9.8 µM
[2]
  IC50: 8.7 µM
[6]; water
  solubility: 29.7 µg/mL (≈ 63.2 µM)
[12]
  Activity: Dose-dependent effect
  IC50: 13 µM
[3]
  IC50: 14.9 µM
[7]
  Activity: Dose-dependent effect
[8]
  Activity: 83.3%
[13]
  Stability: Stable
[4]
  IC50: 27.5 µM
[9]
  logP: 3.4
[5]
  IC50: 16 µM
[10]
  Activity: 62.2%
[11]
  Activity: tde
[14]
  half-life: > 72 h

## COc1cc(NC(C)CCCN2C(=O)[C@@H](C)N(C(=O)CN)C2(C)C)c2ncccc2c1 (stereo partly specified)
[1]
  IC50: 52.2 µM
[2]
  IC50: 5.5 µM
[6]; water
  solubility: 110 µg/mL (≈ 257 µM)
[12]
  Activity: Dose-dependent effect
  IC50: 21 µM
[3]
  IC50: > 100 µM
[7]
  Activity: Dose-dependent effect
[8]
  Activity: 62%
[13]
  Stability: Stable
[4]
  IC50: ≥ 50 µM
[9]
  logP: 2.57
[5]
  IC50: 75.4 µM
[10]
  Activity: 37.5%
[11]
  Activity: tde
[14]
  half-life: > 72 h

## COc1cc(NC(C)CCCN2C(=O)CN(C(=O)[C@H](N)CCSC)C2(C)C)c2ncccc2c1 (stereo partly specified)
[1]
  IC50: 7 µM
[2]
  IC50: 12.5 µM
[6]; water
  solubility: 11.7 µg/mL (≈ 24 µM)
[12]
  Activity: Dose-dependent effect
  IC50: 31 µM
[3]
  IC50: 7.9 µM
[7]
  Activity: Dose-dependent effect
[8]
  Activity: 47.1%
[13]
  Stability: Stable
[4]
  IC50: 23.8 µM
[9]
  logP: 2.94
[5]
  IC50: 13.1 µM
[10]
  Activity: 26.4%
[11]
  Activity: tde
[14]
  half-life: > 72 h

## COc1cc(NC(C)CCCN2C(=O)CN(C(=O)[C@@H](C)N)C2(C)C)c2ncccc2c1 (stereo partly specified)
[1]
  IC50: 8.4 µM
[6]; water
  solubility: 120 µg/mL (≈ 281 µM)
[12]
  Activity: Dose-dependent effect
  IC50: 10 µM
[3]
  IC50: 7.8 µM
[7]
  Activity: Dose-dependent effect
[8]
  Activity: 67.9%
[13]
  Stability: Stable
[4]
  IC50: 39.6 µM
[9]
  logP: 2.49
[5]
  IC50: 18.7 µM
[10]
  Activity: 40.1%
[11]
  Activity: tde
[14]
  half-life: > 72 h

## COc1cc(NC(C)CCCN2C(=O)CN(C(=O)CN)C2(C)C)c2ncccc2c1 (stereo unspecified)
[1]
  IC50: 28.1 µM
[2]
  IC50: 6.7 µM
[6]; water
  solubility: 150 µg/mL (≈ 363 µM)
[12]
  Activity: Dose-dependent effect
  IC50: 22 µM
[3]
  IC50: > 100 µM
[7]
  Activity: Dose-dependent effect
[8]
  Activity: 42.5%
[13]
  Stability: Stable
[4]
  IC50: 43.8 µM
[9]
  logP: 2.19
[5]
  IC50: 37.5 µM
[10]
  Activity: 40.5%
[11]
  Activity: tde
[14]
  half-life: > 72 h

## COc1cc(NC(C)CCCN2C(=O)CN(C(=O)[C@H](N)CC(C)C)C2(C)C)c2ncccc2c1 (stereo partly specified)
[1]
  IC50: 10.9 µM
[2]
  IC50: 6.3 µM
[6]; water
  solubility: 26.6 µg/mL (≈ 56.6 µM)
[15]
  selectivity ratio: 3.5
[12]
  Activity: Dose-dependent effect
  IC50: 24 µM
[3]
  IC50: 21.2 µM
[7]
  Activity: Dose-dependent effect
[13]
  Stability: Stable
[4]
  IC50: 31.1 µM
[9]
  logP: 3.36
[5]
  IC50: 17.9 µM
[11]
  Activity: tde
[14]
  half-life: > 72 h
